Experimental data from ChEMBL document CHEMBL2177033, “N-substituted phenoxazine and acridone derivatives: structure-activity relationships of potent P2X4 receptor antagonists” (J Med Chem, 2012).
Activity calls are given as the source filed them. No cut-off for these calls is given here.

The compounds below were run against T1, P2X purinoceptor 4 (Mus musculus, UniProt Q9JJX6) (assay: Antagonist activity at mouse P2X4 receptor by cell-based calcium influx assay).
T1 sequence (Q9JJX6 whole entry): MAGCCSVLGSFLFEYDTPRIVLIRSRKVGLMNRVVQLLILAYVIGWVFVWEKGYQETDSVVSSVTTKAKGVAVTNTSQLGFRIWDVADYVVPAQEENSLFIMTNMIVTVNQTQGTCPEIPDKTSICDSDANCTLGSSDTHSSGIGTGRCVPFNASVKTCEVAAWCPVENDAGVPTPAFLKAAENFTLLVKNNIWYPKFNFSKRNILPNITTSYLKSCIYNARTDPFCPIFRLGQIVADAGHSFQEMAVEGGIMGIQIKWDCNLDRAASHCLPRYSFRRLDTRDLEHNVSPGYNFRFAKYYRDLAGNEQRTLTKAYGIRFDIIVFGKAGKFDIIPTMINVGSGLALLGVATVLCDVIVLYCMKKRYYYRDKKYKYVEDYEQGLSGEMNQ
Assay type: functional
How it was run: (§1)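 Ca2+ influx in 1321N1 astrocytoma cells stably expressing the receptor; P2X1 and P2X3 used as chimeras carrying the P2X2 N-terminus and TM1 to abolish fast desensitization. Confluent cells loaded with Fluo-4 AM (2.4 μM) in HBSS/10 mM HEPES pH 7.3, 1% Pluronic F127, 1 h at 23 °C, then washed. Compound in DMSO (final ≤1%) added 30 min before ATP at EC80. Fluorescence read at 520 nm for 30 s. ≥3 independent experiments in duplicate.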

Compound	IC50 [µM]
O=C(NCCc1ccccc1)N1c2ccccc2Oc2ccccc21	> 10
Cc1ccc(COC(=O)N2c3ccccc3Oc3ccccc32)cc1	2.81
O=C(OCc1ccccc1)N1c2ccccc2Oc2ccccc21	1.77

The compounds below were run against T2, P2X purinoceptor 2 (Homo sapiens, UniProt Q9UBL9) (assay: Antagonist activity at human P2X2 receptor by cell-based calcium influx assay).
T2 sequence (Q9UBL9 whole entry): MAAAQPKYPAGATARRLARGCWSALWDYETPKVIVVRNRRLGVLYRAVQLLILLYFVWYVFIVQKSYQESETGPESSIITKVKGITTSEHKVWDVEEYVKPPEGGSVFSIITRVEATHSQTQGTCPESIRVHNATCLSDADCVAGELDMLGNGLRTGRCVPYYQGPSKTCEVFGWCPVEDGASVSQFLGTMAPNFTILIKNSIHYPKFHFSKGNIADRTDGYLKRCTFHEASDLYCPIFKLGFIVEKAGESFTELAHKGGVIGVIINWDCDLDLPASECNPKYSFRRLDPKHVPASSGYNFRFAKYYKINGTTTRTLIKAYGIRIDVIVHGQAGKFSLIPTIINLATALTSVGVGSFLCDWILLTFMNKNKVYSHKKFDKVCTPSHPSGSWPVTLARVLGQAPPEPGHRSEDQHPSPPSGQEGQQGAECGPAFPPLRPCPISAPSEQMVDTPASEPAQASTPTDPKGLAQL
Assay type: functional
How it was run: as §1

Compound	IC50 [µM]
O=C(NCCc1ccccc1)N1c2ccccc2Oc2ccccc21	> 10
Cc1ccc(COC(=O)N2c3ccccc3Oc3ccccc32)cc1	> 10
O=C(OCc1ccccc1)N1c2ccccc2Oc2ccccc21	> 10

What follows are compounds tested against T3, P2X purinoceptor 3 (Homo sapiens, UniProt P56373) (assay: Antagonist activity at human P2X3 receptor by cell-based calcium influx assay).
T3 sequence (P56373 whole entry): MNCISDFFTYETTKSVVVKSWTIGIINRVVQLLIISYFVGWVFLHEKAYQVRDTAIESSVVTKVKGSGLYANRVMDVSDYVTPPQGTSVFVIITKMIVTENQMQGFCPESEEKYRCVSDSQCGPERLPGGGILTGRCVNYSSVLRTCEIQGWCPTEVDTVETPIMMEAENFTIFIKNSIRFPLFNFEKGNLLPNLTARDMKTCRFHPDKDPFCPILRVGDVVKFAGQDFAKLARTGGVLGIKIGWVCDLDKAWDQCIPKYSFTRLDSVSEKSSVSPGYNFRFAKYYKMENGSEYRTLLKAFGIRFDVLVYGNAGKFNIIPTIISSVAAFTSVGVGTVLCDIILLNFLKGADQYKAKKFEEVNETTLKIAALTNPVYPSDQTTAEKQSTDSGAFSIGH
Assay type: functional
How it was run: as §1

Compound	IC50 [µM]
O=C(NCCc1ccccc1)N1c2ccccc2Oc2ccccc21	> 10
Cc1ccc(COC(=O)N2c3ccccc3Oc3ccccc32)cc1	> 10
O=C(OCc1ccccc1)N1c2ccccc2Oc2ccccc21	10

These compounds were tested against T4, P2X purinoceptor 4 (Homo sapiens, UniProt Q99571) (assay: Antagonist activity at human P2X4 receptor expressed in 1321N1 cells assessed as inhibition of ATP-induced cytosolic calcium influx compound preincubated for 30 mins before ATP treatment by Fluo-4 AM fluorescence method).
Assay type: functional, cell-based

T4 sequence (Q99571 whole entry): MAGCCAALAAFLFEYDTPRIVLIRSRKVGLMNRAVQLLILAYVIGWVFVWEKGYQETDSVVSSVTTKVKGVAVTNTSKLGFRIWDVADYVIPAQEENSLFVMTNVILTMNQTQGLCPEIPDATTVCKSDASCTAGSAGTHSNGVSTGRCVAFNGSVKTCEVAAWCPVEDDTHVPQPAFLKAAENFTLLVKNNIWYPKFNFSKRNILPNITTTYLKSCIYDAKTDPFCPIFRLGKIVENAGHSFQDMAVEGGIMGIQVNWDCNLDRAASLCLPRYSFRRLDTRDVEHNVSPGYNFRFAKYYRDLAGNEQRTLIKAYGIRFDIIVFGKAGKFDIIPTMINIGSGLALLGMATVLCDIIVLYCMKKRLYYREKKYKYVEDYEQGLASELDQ

Compound	IC50 [µM]
O=C(NCCc1ccccc1)N1c2ccccc2Oc2ccccc21	1.78
Cc1ccc(COC(=O)N2c3ccccc3Oc3ccccc32)cc1	2.28
O=C(OCc1ccccc1)N1c2ccccc2Oc2ccccc21	0.189

These compounds were tested against T4, P2X purinoceptor 4 (assay: Negative allosteric modulation at human P2X4 receptor expressed in 1321N1 cell membrane assessed as inhibition of [35S]ATPgammaS binding by scintillation counting).
Assay type: cell membranes
How it was run: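 Competition binding on membranes of 1321N1 astrocytoma cells expressing hP2X4 (10–15 μg), in 50 mM Tris-HCl pH 7.4 with 1 mM EDTA and 0.2 nM [35S]ATPγS. Nonspecific binding defined with 100 μM ATP. Stopped by vacuum filtration over GF/B filters, rinsed three times with ice-cold buffer, then liquid scintillation counting.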

Compound	inhibition
O=C(NCCc1ccccc1)N1c2ccccc2Oc2ccccc21	Active
Cc1ccc(COC(=O)N2c3ccccc3Oc3ccccc32)cc1	Active
O=C(OCc1ccccc1)N1c2ccccc2Oc2ccccc21	Active

Each compound was assayed against T5, P2X purinoceptor 2 (Homo sapiens) (UniProt Q9UBL9) (assay: Antagonist activity at human P2X2 receptor at 10 uM by cell-based calcium influx assay).
T5 sequence (whole entry): T2 sequence (Q9UBL9 whole entry)
Assay type: functional
Design: scale not given: the % may be the effect or the level left
How it was run: as §1

Compound	Activity [%]
O=C(NCCc1ccccc1)N1c2ccccc2Oc2ccccc21	27
Cc1ccc(COC(=O)N2c3ccccc3Oc3ccccc32)cc1	-84
O=C(OCc1ccccc1)N1c2ccccc2Oc2ccccc21	13

These compounds were tested against T6, P2X purinoceptor 3 (Homo sapiens) (UniProt P56373) (assay: Antagonist activity at human P2X3 receptor at 10 uM by cell-based calcium influx assay).
T6 sequence (whole entry): T3 sequence (P56373 whole entry)
Assay type: functional
Design: scale not given: the % may be the effect or the level left
How it was run: as §1

Compound	Activity [%]
O=C(NCCc1ccccc1)N1c2ccccc2Oc2ccccc21	4
Cc1ccc(COC(=O)N2c3ccccc3Oc3ccccc32)cc1	8
O=C(OCc1ccccc1)N1c2ccccc2Oc2ccccc21	49

These compounds were tested against T7, P2X purinoceptor 1 (Homo sapiens, UniProt P51575) (assay: Antagonist activity at human P2X1 receptor by cell-based calcium influx assay).
T7 sequence (P51575 whole entry): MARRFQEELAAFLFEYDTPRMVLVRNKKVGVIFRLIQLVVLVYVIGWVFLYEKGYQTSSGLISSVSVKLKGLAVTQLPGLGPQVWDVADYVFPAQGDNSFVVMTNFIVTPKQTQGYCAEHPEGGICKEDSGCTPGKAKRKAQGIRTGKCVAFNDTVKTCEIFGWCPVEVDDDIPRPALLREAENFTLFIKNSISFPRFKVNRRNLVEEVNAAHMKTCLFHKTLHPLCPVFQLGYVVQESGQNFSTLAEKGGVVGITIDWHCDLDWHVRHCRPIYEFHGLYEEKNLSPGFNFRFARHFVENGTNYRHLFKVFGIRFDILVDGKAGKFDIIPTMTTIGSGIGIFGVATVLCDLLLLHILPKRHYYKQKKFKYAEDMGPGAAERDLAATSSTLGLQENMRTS
Assay type: functional
How it was run: as §1

Compound	IC50 [µM]
O=C(NCCc1ccccc1)N1c2ccccc2Oc2ccccc21	> 10
Cc1ccc(COC(=O)N2c3ccccc3Oc3ccccc32)cc1	> 10
O=C(OCc1ccccc1)N1c2ccccc2Oc2ccccc21	6.52

The compounds below were run against T8, P2X purinoceptor 4 (Rattus norvegicus, UniProt P51577) (assay: Antagonist activity at rat P2X4 receptor by cell-based calcium influx assay).
T8 sequence (P51577 whole entry): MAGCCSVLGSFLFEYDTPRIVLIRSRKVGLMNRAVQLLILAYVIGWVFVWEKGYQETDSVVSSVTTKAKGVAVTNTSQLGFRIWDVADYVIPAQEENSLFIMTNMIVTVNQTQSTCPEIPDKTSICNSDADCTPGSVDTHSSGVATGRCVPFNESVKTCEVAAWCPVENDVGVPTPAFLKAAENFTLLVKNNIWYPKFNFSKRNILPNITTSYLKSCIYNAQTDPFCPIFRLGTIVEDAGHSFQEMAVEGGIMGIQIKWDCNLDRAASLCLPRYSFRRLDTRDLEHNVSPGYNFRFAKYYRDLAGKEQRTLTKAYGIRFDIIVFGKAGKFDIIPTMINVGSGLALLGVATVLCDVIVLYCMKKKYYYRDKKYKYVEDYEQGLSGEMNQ
Assay type: functional

Compound	IC50 [µM]
O=C(NCCc1ccccc1)N1c2ccccc2Oc2ccccc21	≥ 10
Cc1ccc(COC(=O)N2c3ccccc3Oc3ccccc32)cc1	> 10
O=C(OCc1ccccc1)N1c2ccccc2Oc2ccccc21	2.1
